From ChEMBL document CHEMBL5360580 (Eur J Med Chem, 2023)
Calls of active or inactive are those of the source. The rule behind the calls is not given here.

What was measured:
SARS-CoV-2 [1] = experiment: Antiviral activity against SARS-CoV-2 infected in African green monkey Vero E6 cells assessed as inhibition of viral replication at 2.5 uM incubated for 24 hrs by IFA assay relative to control; assay type: functional; conditions: Severe acute respiratory syndrome coronavirus 2, Vero C1008
Vero C1008 [2] = experiment: Downregulation of BECN1 level in African green monkey Vero E6 cells at 10 uM measured after 16 hrs by Western blotting analysis; assay type: functional, cell-based; conditions: Chlorocebus sabaeus
Method in brief: (§1)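 Vero-E6 cells in DMEM with 10% FBS were cultured overnight at 37 °C, 5% CO2, then treated with a concentration series for 16 h. Lysates were made in RIPA on ice and equalised for protein by BCA. Blots were probed for SKP2 or Beclin-1 plus β-actin and detected by ECL. The band-intensity ratio to β-actin was normalised to DMSO control.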

[3] = Aqueous solubility of compound at 0.5 mg/mL in presence of acetonitrile by HPLC analysis; assay type: physicochemical; conditions: buffer
Method in brief: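 Compound was suspended in water, vortexed vigorously and filtered through a 0.22 μm membrane. The filtrate was diluted 2-fold with 80% acetonitrile and analysed by reversed-phase amide HPLC. Concentration was read against a standard curve prepared from a 0.5 mg/mL solution in 80% acetonitrile. Single determination.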

Vero C1008 [4] = experiment: Downregulation of BECN1 level in African green monkey Vero E6 cells at 1 to 3 uM measured after 16 hrs by Western blotting analysis; assay type: functional, cell-based; conditions: Chlorocebus sabaeus, dose 1-3 µM; method in brief: as §1
[5] = Half life in ICR mouse at 30 mg/kg, po measured upto 24 hrs by LC-MS/MS analysis; assay type: ADME, organism-based; conditions: in vivo
Method in brief: (§2)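 Male-unspecified ICR (CD-1) mice, N = 3 per group, were fasted 12 h. Compound in DMSO/0.5% HMPC (5/95, v/v) was given orally at 30 mg/kg or intravenously at 2.5 mg/kg. Femoral-vein blood was drawn at 0.25, 0.5, 1, 2, 4, 8 and 24 h, and serum analyte levels were measured by LC-MS/MS.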

Vero C1008 [6] = experiment: Cytotoxicity against African green monkey Vero E6 cells assessed as reduction in cell viability measured after 48 hrs by CCK-8 assay; assay type: toxicity, cell-based; conditions: chlorocebus sabaeus, vero c1008, 48 h
[7] = Observed MRT (0 to infinity) in ICR mouse at 30 mg/kg, po measured upto 24 hrs by LC-MS/MS analysis; assay type: ADME, organism-based; conditions: in vivo; method in brief: as §2
[8] = Observed AUC (0 to infinity) in ICR mouse at 30 mg/kg, po measured upto 24 hrs by LC-MS/MS analysis; assay type: ADME, organism-based; design: dose 30 mg/kg, time < 24 hrs, route po; conditions: in vivo; method in brief: as §2
[9] = AUClast in ICR mouse at 30 mg/kg, po measured upto 24 hrs by LC-MS/MS analysis; assay type: ADME, organism-based; design: dose 30 mg/kg, time < 24 hrs, route po; conditions: in vivo; method in brief: as §2
Vero C1008 [10] = experiment: Downregulation of SKP2 level in African green monkey Vero E6 cells at 0.3 to 10 uM measured after 16 hrs by Western blotting analysis; assay type: functional, cell-based; conditions: Chlorocebus sabaeus, dose 0.3-10 µM; method in brief: as §1
[11] = Cmax in ICR mouse at 30 mg/kg, po measured upto 24 hrs by LC-MS/MS analysis; assay type: ADME, organism-based; design: dose 30 mg/kg, time < 24 hrs, route po; conditions: in vivo; method in brief: as §2
SARS-CoV-2 [12] = experiment: Antiviral activity against SARS-CoV-2 infected in African green monkey Vero E6 cells assessed as inhibition of viral replication at 1 uM incubated for 24 hrs by IFA assay relative to control; assay type: functional; conditions: Severe acute respiratory syndrome coronavirus 2, Vero C1008
SARS-CoV-2 [13] = experiment: Antiviral activity against SARS-CoV-2 infected in African green monkey Vero E6 cells assessed as inhibition of viral replication incubated for 24 hrs by IFA assay; assay type: functional, organism-based; conditions: Severe acute respiratory syndrome coronavirus 2, Vero C1008, 24 h
[14] = Selectivity index, ratio of CC50 for cytotoxicity against African green monkey Vero E6 to EC50 for antiviral activity against SARS-CoV-2 infected in African green monkey Vero E6 cells; assay type: toxicity, cell-based, Vero C1008; conditions: read-out: Ratio CC50/EC50

O=C(Nc1ccc([N+](=O)[O-])cc1Cl)c1cc(Cl)ccc1O [NICLOSAMIDE]
inhibition at 2.5 µM (SARS-CoV-2 [1]): 39% | Activity (Vero C1008 [2]): Active | solubility [3]: 0.16 µg/mL | Activity (Vero C1008 [4]): Active | t1/2 [5]: 1.99 h | CC50 (Vero C1008 [6]): 1960 nM | MRT [7]: 2.81 h | AUC [8]: 522 ng·h/mL | AUClast [9]: 478 ng·h/mL | Activity (Vero C1008 [10]): Active | Cmax [11]: 428 ng/mL

CC(=O)Nc1ccc(NC(=O)c2cc(Cl)ccc2O)c(Cl)c1
inhibition at 1 µM (SARS-CoV-2 [12]): < 10%

O=C(Nc1ccc(C(F)(F)F)cc1)c1cc(Cl)cc(Cl)c1O
inhibition at 1 µM (SARS-CoV-2 [12]): < 10%

O=C(Nc1ccc(C(F)(F)F)cc1)c1cc(Cl)ccc1O
inhibition at 1 µM (SARS-CoV-2 [12]): 95% | EC50 (SARS-CoV-2 [13]): 1310 nM

O=C(NCc1ccc(C(F)(F)F)cc1)c1cc(Cl)ccc1O
inhibition at 1 µM (SARS-CoV-2 [12]): 55%

O=C(Nc1ccc(C(F)(F)F)cc1)c1cc(Cl)c(F)cc1O
selectivity ratio [14]: 3.73 | t1/2 [5]: 3.1 h | CC50 (Vero C1008 [6]): 3730 nM | MRT [7]: 5.45 h | inhibition at 1 µM (SARS-CoV-2 [12]): 95% | AUC [8]: 1573 ng·h/mL | EC50 (SARS-CoV-2 [13]): 1000 nM | AUClast [9]: 1563 ng·h/mL | Cmax [11]: 452 ng/mL

O=C(NC(=O)c1cc(Cl)ccc1O)c1ccc(C(F)(F)F)cc1
inhibition at 1 µM (SARS-CoV-2 [12]): < 10%
